The values that follow come from ChEMBL document CHEMBL1140754, “Synthesis and insecticidal evaluation of novel N'-tert-butyl-N'-substitutedbenzoyl-N-5-chloro-6-chromanecarbohydrazide derivatives” (2008).

The structures appear in SMILES notation. Values after ≈ are worked out from the molar mass of the structure shown.

For the test, the system named is Mythimna separata. In words: Larvicidal activity against Oriental armyworm. It is filed as functional. Put shortly: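 Oriental armyworm (Mythimna separata) larvae dosed by foliar application. Each treatment run in triplicate. LC50 derived by Probit analysis. Reference insecticides were tested under the same conditions.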
As a reminder, the LC50 is the concentration lethal to half of the exposed cells or organisms. A lower LC50 goes with a more lethal substance. `CC(C)(C)N(NC(=O)c1ccc2c(c1Cl)CCCO2)C(=O)c1ccc(Cl)cc1` gave an LC50 of 4.06 µg/mL (≈ 9.64 µM).

`CC(C)(C)N(NC(=O)c1ccc2c(c1Cl)CCCO2)C(=O)c1ccc(Cl)cc1Cl` returned an LC50 of 4.11 µg/mL (≈ 9.02 µM).

In the case of `CC(C)(C)N(NC(=O)c1ccc2c(c1Cl)CCCO2)C(=O)c1cc(Cl)cc(Cl)c1`, the LC50 worked out at 4.11 µg/mL (≈ 9.02 µM).

As to `CC(C)(C)N(NC(=O)c1ccc2c(c1Cl)CCCO2)C(=O)c1c(Cl)cc(Cl)cc1Cl`, the LC50 is above 500 µg/mL.

As to `CC(C)(C)N(NC(=O)c1ccc2c(c1Cl)CCCO2)C(=O)c1c(Cl)cc(C(F)(F)F)cc1Cl`, the LC50 is above 500 µg/mL.

Compound `CC(C)(C)N(NC(=O)c1ccc2c(c1Cl)CCCO2)C(=O)c1ccccc1F` gave an LC50 of 4.75 µg/mL (≈ 11.7 µM).

Compound `CC(C)(C)N(NC(=O)c1ccc2c(c1Cl)CCCO2)C(=O)c1ccccc1[N+](=O)[O-]` displayed an LC50 of 6.54 µg/mL (≈ 15.1 µM).

The compound `CC(C)(C)N(NC(=O)c1ccc2c(c1Cl)CCCO2)C(=O)c1ccc([N+](=O)[O-])cc1` had an LC50 of 29.7 µg/mL (≈ 68.8 µM).

`CC(C)(C)N(NC(=O)c1ccc2c(c1Cl)CCCO2)C(=O)c1ccc(F)cc1F` came in with an LC50 of 5.69 µg/mL (≈ 13.5 µM).

In turn, `CC(C)(C)N(NC(=O)c1ccc2c(c1Cl)CCCO2)C(=O)c1cccc(I)c1` showed an LC50 of 30.2 µg/mL (≈ 58.9 µM).

Compound `COc1ccc(C(=O)N(NC(=O)c2ccc3c(c2Cl)CCCO3)C(C)(C)C)cc1` displayed an LC50 of 25.1 µg/mL (≈ 60.1 µM).

Consider `COc1ccc(C(=O)N(NC(=O)c2ccc3c(c2Cl)CCCO3)C(C)(C)C)cc1OC`, for which the LC50 was found to be 19.8 µg/mL (≈ 44.2 µM).

As to `COc1cc(C(=O)N(NC(=O)c2ccc3c(c2Cl)CCCO3)C(C)(C)C)cc(OC)c1OC`, the LC50 came out at 42.7 µg/mL (≈ 89.4 µM).

Compound `CCOc1ccc(C(=O)N(NC(=O)c2ccc3c(c2Cl)CCCO3)C(C)(C)C)cc1` returned an LC50 of 215 µg/mL (≈ 500 µM).

The compound `CC(C)(C)N(NC(=O)c1ccc2c(c1Cl)CCCO2)C(=O)c1cccc(Cl)c1` returned an LC50 of 5.98 µg/mL (≈ 14.2 µM).

On to `Cc1cc(C)cc(C(=O)N(NC(=O)c2ccc3c(c2C)OCCO3)C(C)(C)C)c1`, for which the LC50 was found to be 1.4 µg/mL (≈ 3.53 µM).

With `CC(C)(C)N(NC(=O)c1ccc2c(c1Cl)CCCO2)C(=O)c1ccccc1`, the LC50 was 5 µg/mL (≈ 12.9 µM).

As for `Cc1ccccc1C(=O)N(NC(=O)c1ccc2c(c1Cl)CCCO2)C(C)(C)C`, the median lethal concentration (LC50) was found to be 31.3 µg/mL (≈ 78.1 µM).

With `Cc1cccc(C(=O)N(NC(=O)c2ccc3c(c2Cl)CCCO3)C(C)(C)C)c1`, the LC50 stood at 2.78 µg/mL (≈ 6.93 µM).

For `Cc1ccc(C(=O)N(NC(=O)c2ccc3c(c2Cl)CCCO3)C(C)(C)C)c(C)c1`, the LC50 was found to be 6.14 µg/mL (≈ 14.8 µM).

The compound `COc1cccc(C(=O)N(NC(=O)c2ccc3c(c2Cl)CCCO3)C(C)(C)C)c1` came in with an LC50 of 11.4 µg/mL (≈ 27.3 µM).

Regarding `CC(C)(C)N(NC(=O)c1ccc2c(c1Cl)CCCO2)C(=O)c1ccc([N+](=O)[O-])cc1Cl`, the LC50 was 8.47 µg/mL (≈ 18.2 µM).

`Cc1cc(C)c(C(=O)N(NC(=O)c2ccc3c(c2Cl)CCCO3)C(C)(C)C)c(C)c1` yielded an LC50 above 500 µg/mL.

The compound `COc1ccccc1C(=O)N(NC(=O)c1ccc2c(c1Cl)CCCO2)C(C)(C)C` displayed an LC50 of 10.1 µg/mL (≈ 24.2 µM).

Consider `CC(C)(C)N(NC(=O)c1ccc2c(c1Cl)CCCO2)C(=O)c1cccc([N+](=O)[O-])c1`, for which the LC50 was 399 µg/mL (≈ 924 µM).

Consider `Cc1cc(C)cc(C(=O)N(NC(=O)c2ccc3c(c2Cl)OCCO3)C(C)(C)C)c1`, for which the LC50 was 1.4 µg/mL (≈ 3.36 µM).

Compound `Cc1ccc(C(=O)N(NC(=O)c2ccc3c(c2Cl)CCCO3)C(C)(C)C)cc1` yielded an LC50 of 5.57 µg/mL (≈ 13.9 µM).

Take `CC(C)(C)N(NC(=O)c1ccc2c(c1Cl)CCCO2)C(=O)c1ccc(I)cc1`: the LC50 is 43.5 µg/mL (≈ 84.9 µM).

The compound `CC(C)(C)N(NC(=O)c1ccc2c(c1Cl)CCCO2)C(=O)c1ccccc1Cl` displayed an LC50 of 10.8 µg/mL (≈ 25.5 µM).

`CC(C)(C)N(NC(=O)c1ccc2c(c1Cl)CCCO2)C(=O)c1ccc(Cl)cc1[N+](=O)[O-]`: the LC50 was determined as 2.73 µg/mL (≈ 5.85 µM).

Consider `Cc1cc(C)cc(C(=O)N(NC(=O)c2ccc3c(c2Cl)CCCO3)C(C)(C)C)c1` [N'-TERT-BUTYL-N'-(3,5-DIMETHYLBENZOYL)-N-5-CHLORO-6-CHROMANECARBOHYDRAZIDE], for which the LC50 was 2.25 µg/mL (≈ 5.42 µM).

In turn, `CC(C)(C)N(NC(=O)c1ccccc1)C(=O)c1ccccc1` [RH-5849] yielded an LC50 of 24.4 µg/mL (≈ 82.3 µM).

As for `CCc1ccc(C(=O)NN(C(=O)c2cc(C)cc(C)c2)C(C)(C)C)cc1` [TEBUFENOZIDE], the LC50 was 1.59 µg/mL (≈ 4.51 µM).
